Active and inactive are the calls of the source. The rule behind the calls is not given here.
Tests used:
[1] = target: T1, Gonadotropin-releasing hormone receptor (Rattus norvegicus) (UniProt P30969); test: (§1) Antagonist activity at LH-RH receptor in Sprague-Dawley rat pituitary gland assessed as change in 0.3 ng/mL LH-RH-induced luteinizing hormone release in medium at 10 ug/ml preincubated for 2 hrs followed by LH-RH addition at 5th and 6th hr 5 mins post drug addition and measured every hour for 4 hrs by RIA relative to vehicle-treated control
T1 sequence (whole entry): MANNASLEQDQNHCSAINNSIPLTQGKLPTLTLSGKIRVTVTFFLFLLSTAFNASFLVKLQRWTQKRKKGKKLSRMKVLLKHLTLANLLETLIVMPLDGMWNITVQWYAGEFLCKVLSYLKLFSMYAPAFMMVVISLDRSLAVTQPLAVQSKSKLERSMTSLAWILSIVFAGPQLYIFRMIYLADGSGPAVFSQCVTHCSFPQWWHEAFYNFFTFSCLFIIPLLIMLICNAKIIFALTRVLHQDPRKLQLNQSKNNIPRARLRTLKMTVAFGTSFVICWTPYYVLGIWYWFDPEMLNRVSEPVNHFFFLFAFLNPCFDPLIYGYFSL
Summary of the method: (§2)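 Two pituitaries from 20-day-old female Sprague-Dawley rats per 1 mL lactated Ringer's, incubated 6 h at 37 °C with shaking, medium collected and replaced hourly for LH/FSH RIA. Analogue added at I3, I4, I5 and I6; LH-RH added 5 min after the peptide at I5 and I6. Results given as Δ ng/mL against LH-LER-1240-2 and NIH-FSH-S1-based standards, with SEM and p.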

[2] = target: T1, Gonadotropin-releasing hormone receptor (Rattus norvegicus); test: as §1, with “1” for “10”; summary of the method: as §2
[3] = target: T1, Gonadotropin-releasing hormone receptor (Rattus norvegicus); test: Agonist activity at LH-RH receptor in Sprague-Dawley rat pituitary gland assessed as change in luteinizing hormone release in medium at 10 ug/ml incubated for 4 hrs measured every hour for 4 hrs by RIA relative to vehicle-treated control
Summary of the method: (§3)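 Pituitaries from 20-day-old female Sprague-Dawley rats, two per 1 mL lactated Ringer's, incubated 6 h total at 37 °C with shaking. Medium removed hourly for LH and FSH RIA and replaced with fresh medium. Analogue alone added at I3–I6. Values expressed as ng of standards LH-LER-1240-2 (0.60 NIH-LH-S1 unit/mg) and FSH 2.1 × NIH-FSH-S1 units/mg; change versus control with SEM and p.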

[4] = target: T1, Gonadotropin-releasing hormone receptor (Rattus norvegicus); test: as §1, with “follicle-stimulating” for “luteinizing”; summary of the method: as §2
[5] = target: T1, Gonadotropin-releasing hormone receptor (Rattus norvegicus); test: as §1, with “follicle-stimulating” for “luteinizing”, “1” for “10”; summary of the method: as §2
[6] = target: T1, Gonadotropin-releasing hormone receptor (Rattus norvegicus); test: Agonist activity at LH-RH receptor in Sprague-Dawley rat pituitary gland assessed as change in follicle-stimulating hormone release in medium at 10 ug/ml incubated for 4 hrs measured every hour for 4 hrs by RIA relative to vehicle-treated control; summary of the method: as §3
[7] = target: T1, Gonadotropin-releasing hormone receptor (Rattus norvegicus); test: as §1, with “0.1” for “10”; summary of the method: as §2
[8] = target: T1, Gonadotropin-releasing hormone receptor (Rattus norvegicus); test: Agonist activity at LH-RH receptor in Sprague-Dawley rat pituitary gland assessed as change in luteinizing hormone release in medium at 100 ug/ml incubated for 4 hrs measured every hour for 4 hrs by RIA relative to vehicle-treated control; summary of the method: as §3
[9] = target: T1, Gonadotropin-releasing hormone receptor (Rattus norvegicus); test: as §1, with “follicle-stimulating” for “luteinizing”, “0.1” for “10”; summary of the method: as §2
[10] = target: T1, Gonadotropin-releasing hormone receptor (Rattus norvegicus); test: Agonist activity at LH-RH receptor in Sprague-Dawley rat pituitary gland assessed as change in follicle-stimulating hormone release in medium at 100 ug/ml incubated for 4 hrs measured every hour for 4 hrs by RIA relative to vehicle-treated control; summary of the method: as §3
[11] = target: T1, Gonadotropin-releasing hormone receptor (Rattus norvegicus); test: as §1, with “100” for “10”; summary of the method: as §2
[12] = target: T1, Gonadotropin-releasing hormone receptor (Rattus norvegicus); test: as §1, with “follicle-stimulating” for “luteinizing”, “100” for “10”; summary of the method: as §2
[13] = target: T1, Gonadotropin-releasing hormone receptor (Rattus norvegicus); test: as §1, with “0.6” for “0.3”, “0.1” for “10”; summary of the method: as §2
[14] = target: T1, Gonadotropin-releasing hormone receptor (Rattus norvegicus); test: as §1, with “0.6” for “0.3”, “1” for “10”; summary of the method: as §2
[15] = target: T1, Gonadotropin-releasing hormone receptor (Rattus norvegicus); test: as §1, with “0.6” for “0.3”; summary of the method: as §2
[16] = target: T1, Gonadotropin-releasing hormone receptor (Rattus norvegicus); test: as §1, with “0.6” for “0.3”, “follicle-stimulating” for “luteinizing”, “0.1” for “10”; summary of the method: as §2
[17] = target: T1, Gonadotropin-releasing hormone receptor (Rattus norvegicus); test: as §1, with “0.6” for “0.3”, “follicle-stimulating” for “luteinizing”, “1” for “10”; summary of the method: as §2
[18] = target: T1, Gonadotropin-releasing hormone receptor (Rattus norvegicus); test: as §1, with “0.6” for “0.3”, “follicle-stimulating” for “luteinizing”; summary of the method: as §2
[19] = test system: Rattus norvegicus; test: Inhibition of ovulation in 4 day cycling rat at 1.5 mg, sc administered through corn oil between 12 to 12:30 pm on proestrous stage; type: functional, organism-based
Summary of the method: (§4)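 Antiovulation test in 4-day cycling rats. A single sc injection of analogue in corn oil was given between 12 and 12:30 p.m. on proestrus. Controls received 0.3 mL of vehicle. Ova shed were counted on estrus.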

[20] = test system: Rattus norvegicus; test: Inhibition of ovulation in 4 day cycling rat at 750 ug, sc administered through corn oil between 12 to 12:30 pm on proestrous stage; type: functional; summary of the method: as §4

Compound | Activity [1] | Activity [2] | Activity [3] | Activity [4] | Activity [5] | Activity [6] | Activity [7] | Activity [8] | Activity [9] | Activity [10] | Activity [11] | Activity [12] | Activity [13] | Activity [14] | Activity [15] | Activity [16] | Activity [17] | Activity [18] | inhibition [19] | inhibition [20]
CCNC(=O)[C@@H]1CCCN1C(=O)[C@H](CCCNC(=N)N)NC(=O)[C@H](CC(C)C)NC(=O)[C@@H](C)NC(=O)[C@H](Cc1ccc(O)cc1)NC(=O)[C@H](CO)NC(=O)[C@H](CC(C)C)NC(=O)[C@@H](NC(=O)[C@@H]1CCC(=O)N1)C(C)C | 63 ng/mL | 272 ng/mL | 8 ng/mL | 1640 ng/mL | 4320 ng/mL | 490 ng/mL |  |  |  |  |  |  |  |  |  |  |  |  |  | 
CCNC(=O)[C@@H]1CCCN1C(=O)[C@H](CCCNC(=N)N)NC(=O)[C@H](CC(C)C)NC(=O)[C@@H](C)NC(=O)[C@H](Cc1ccc(O)cc1)NC(=O)[C@H](CO)NC(=O)[C@H](CC(C)C)NC(=O)[C@H](CC(C)C)NC(=O)[C@@H]1CCC(=O)N1 | 45 ng/mL | 60 ng/mL |  | 1460 ng/mL | 3980 ng/mL |  | 166 ng/mL | 73 ng/mL | 5110 ng/mL | 712 ng/mL |  |  |  |  |  |  |  |  |  | 
CCNC(=O)[C@@H]1CCCN1C(=O)[C@H](CCCNC(=N)N)NC(=O)[C@H](CC(C)C)NC(=O)[C@@H](C)NC(=O)[C@H](Cc1ccc(O)cc1)NC(=O)[C@H](CO)NC(=O)[C@H](CC(C)C)NC(=O)[C@@H](NC(=O)[C@@H]1CCC(=O)N1)[C@@H](C)CC | -53 ng/mL | 186 ng/mL |  | 1760 ng/mL | 3330 ng/mL |  |  | 61 ng/mL |  | -227 ng/mL |  |  |  |  |  |  |  |  |  | 
CCCC[C@H](NC(=O)[C@H](CC(C)C)NC(=O)[C@@H]1CCC(=O)N1)C(=O)N[C@@H](CO)C(=O)N[C@@H](Cc1ccc(O)cc1)C(=O)N[C@H](C)C(=O)N[C@@H](CC(C)C)C(=O)N[C@@H](CCCNC(=N)N)C(=O)N1CCC[C@H]1C(=O)NCC | 28 ng/mL | 70 ng/mL |  | 1630 ng/mL | 2240 ng/mL |  |  | 13 ng/mL |  | -282 ng/mL | 12 ng/mL | -516 ng/mL |  |  |  |  |  |  |  | 
CCC[C@H](NC(=O)[C@H](Cc1ccccc1)NC(=O)[C@@H]1CCC(=O)N1)C(=O)N[C@@H](CO)C(=O)N[C@@H](Cc1ccc(O)cc1)C(=O)N[C@H](C)C(=O)N[C@@H](CC(C)C)C(=O)N[C@@H](CCCNC(=N)N)C(=O)N1CCC[C@H]1C(=O)NCC |  |  |  |  |  |  |  | -66 ng/mL |  | -204 ng/mL |  |  | 221 ng/mL | 32 ng/mL | -7 ng/mL | 3980 ng/mL | 2700 ng/mL | -883 ng/mL |  | 
CCNC(=O)[C@@H]1CCCN1C(=O)[C@H](CCCNC(=N)N)NC(=O)[C@H](CC(C)C)NC(=O)[C@@H](C)NC(=O)[C@H](Cc1ccc(O)cc1)NC(=O)[C@H](CO)NC(=O)[C@H](CC)NC(=O)[C@H](CC(C)C)NC(=O)[C@@H]1CCC(=O)N1 | 150 ng/mL |  |  | 3480 ng/mL |  |  |  | 1 ng/mL |  | 866 ng/mL | 45 ng/mL | 1780 ng/mL |  |  |  |  |  |  |  | 
CCC[C@H](NC(=O)[C@H](CC(C)C)NC(=O)[C@@H]1CCC(=O)N1)C(=O)N[C@@H](CO)C(=O)N[C@@H](Cc1ccc(O)cc1)C(=O)N[C@H](C)C(=O)N[C@@H](CC(C)C)C(=O)N[C@@H](CCCNC(=N)N)C(=O)N1CCC[C@H]1C(=O)NCC | 45 ng/mL | 93 ng/mL |  | 2000 ng/mL | 3900 ng/mL |  | 213 ng/mL |  | 5120 ng/mL |  |  |  |  |  |  |  |  |  |  | 
CCNC(=O)[C@@H]1CCCN1C(=O)[C@H](CCCNC(=N)N)NC(=O)[C@H](CC(C)C)NC(=O)[C@@H](C)NC(=O)[C@H](Cc1ccc(O)cc1)NC(=O)[C@H](CO)NC(=O)[C@H](CC(C)C)NC(=O)[C@H](Cc1c[nH]c2ccccc12)NC(=O)[C@@H]1CCC(=O)N1 |  |  |  |  |  |  |  | 18 ng/mL |  | 564 ng/mL |  |  | 193 ng/mL | 73 ng/mL | 36 ng/mL | 7370 ng/mL | 3090 ng/mL | -1 ng/mL | Active | Active
CCNC(=O)[C@@H]1CCCN1C(=O)[C@H](CCCNC(=N)N)NC(=O)[C@H](CC(C)C)NC(=O)[C@@H](C)NC(=O)[C@H](Cc1ccc(O)cc1)NC(=O)[C@H](CO)NC(=O)[C@H](CC(C)C)NC(=O)[C@H](Cc1ccccc1)NC(=O)[C@@H]1CCC(=O)N1 | 47 ng/mL | 77 ng/mL |  | 549 ng/mL | 1560 ng/mL |  | 130 ng/mL | 59 ng/mL | 3120 ng/mL | 1380 ng/mL |  |  |  |  |  |  |  |  |  | 
CCNC(=O)[C@@H]1CCCN1C(=O)[C@H](CCCNC(=N)N)NC(=O)[C@H](CC(C)C)NC(=O)[C@@H](C)NC(=O)[C@H](Cc1ccc(O)cc1)NC(=O)[C@H](CO)NC(=O)CNC(=O)[C@H](CC(C)C)NC(=O)[C@@H]1CCC(=O)N1 |  |  |  |  |  |  |  | -6 ng/mL |  | -782 ng/mL | 169 ng/mL | 3310 ng/mL |  |  |  |  |  |  |  | 
